# Data published in publication PMC6777341 (ACS chemical neuroscience, 2017).
# Tests used:
# human NPFF1 receptor = human NPFF1 receptor (Homo sapiens, UniProt Q9GZQ6); assay: NPFF1 calcium mobilization assay; assay type: cell-based; details: calcium mobilization assay, NPFF1 cells
# human NPFF2 receptor = human NPFF2 receptor (Homo sapiens, UniProt Q9Y5X5); assay: NPFF2 calcium mobilization assay; assay type: cell-based; details: calcium mobilization assay, FF2 cells
# human NPFFR1 = human NPFFR1 (Homo sapiens, UniProt Q9GZQ6); assay: Lance cAMP assay, NPFFR1-CHO cells; assay type: cell-based
# Sequence of human NPFFR1 (Q9GZQ6 whole entry): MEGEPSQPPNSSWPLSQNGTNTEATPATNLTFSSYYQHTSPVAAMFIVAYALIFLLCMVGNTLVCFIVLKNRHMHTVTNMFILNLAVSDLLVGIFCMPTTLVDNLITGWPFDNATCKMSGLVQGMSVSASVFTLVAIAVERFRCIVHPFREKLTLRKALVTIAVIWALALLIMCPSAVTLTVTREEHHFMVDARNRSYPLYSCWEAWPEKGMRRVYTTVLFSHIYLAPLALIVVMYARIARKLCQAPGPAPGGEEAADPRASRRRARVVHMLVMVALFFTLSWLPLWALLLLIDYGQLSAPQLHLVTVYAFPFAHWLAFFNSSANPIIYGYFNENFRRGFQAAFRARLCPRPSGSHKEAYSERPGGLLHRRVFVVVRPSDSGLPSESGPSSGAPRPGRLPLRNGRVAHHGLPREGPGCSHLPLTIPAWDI
# human NPFFR2 = human NPFFR2 (Homo sapiens, UniProt Q9Y5X5); assay: Lance cAMP assay, NPFFR2-CHO cells; assay type: cell-based; details: cAMP assay, FF2 cells
# Sequence of human NPFFR2 (Q9Y5X5 whole entry): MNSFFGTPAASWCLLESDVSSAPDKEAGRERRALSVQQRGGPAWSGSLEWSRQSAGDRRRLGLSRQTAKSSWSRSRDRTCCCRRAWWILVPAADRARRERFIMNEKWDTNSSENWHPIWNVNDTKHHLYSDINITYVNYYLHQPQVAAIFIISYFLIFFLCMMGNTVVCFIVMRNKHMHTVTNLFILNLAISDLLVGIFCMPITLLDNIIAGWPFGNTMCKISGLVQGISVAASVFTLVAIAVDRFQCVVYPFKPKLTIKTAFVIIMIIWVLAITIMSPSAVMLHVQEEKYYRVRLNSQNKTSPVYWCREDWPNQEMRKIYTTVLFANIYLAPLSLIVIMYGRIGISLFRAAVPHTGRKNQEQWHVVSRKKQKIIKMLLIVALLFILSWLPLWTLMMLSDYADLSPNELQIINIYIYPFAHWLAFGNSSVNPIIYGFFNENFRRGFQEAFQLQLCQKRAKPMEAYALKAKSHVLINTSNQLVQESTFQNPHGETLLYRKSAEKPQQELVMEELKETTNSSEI
# MDCK-MDR1 cells = assay: Bidirectional MDCK-MDR1 permeability assay; assay type: in vitro ADME
# Method in brief: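 MDCK-MDR1 cells at passage 5 were grown 3 days on polycarbonate Transwell supports in DMEM/10% FBS, then rinsed and equilibrated 30 min at 37 °C in HBSS with 10 mM HEPES, 0.25% BSA, pH 7.4, and TEER was measured. Test compound at 10 μM was added apically (A-to-B) or basolaterally (B-to-A) at 37 °C with agitation.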
# [1] = system: fentanyl-induced hyperalgesia; assay: Fentanyl-induced hyperalgesia; assay type: in vivo, rat; details: rats, i.p., day 1 after fentanyl, N=6
# Sequence of human NPFF2 receptor (Q9Y5X5 whole entry): as above
# Sequence of human NPFF1 receptor (Q9GZQ6 whole entry): as the sequence (Q9GZQ6 whole entry) above
smiles,measurement,setting,value
"CCCCCNC(=O)[C@@H]1C[C@H](NCc2ccc(OC)cc2)CN1Cc1ccccc1Cl [Compound 16, (2S,4S)-1-[(2-Chlorophenyl)methyl]-4-{[(4-methoxyphenyl)methyl]amino}-N-pentylpyrrolidine-2-carboxamide]",Hill slope of NPFF + compound curve,human NPFF1 receptor,1.7
same,Hill slope of NPFF + compound curve,human NPFF2 receptor,1.1
same,Kb,human NPFFR1,0.36 ± 0.08 µM
same,Hill slope of NPFF + compound curve,"human NPFFR1; cAMP assay, NPFF1 cells",1.3
same,Hill slope of NPFF + compound curve,human NPFFR2,1.3
same,rate B to A,MDCK-MDR1 cells; MDCK-MDR1,6.7e-06 cm/s
same,rate apical (A) to basolateral (B),MDCK-MDR1 cells; MDCK-MDR1,7.6e-06 cm/s
same,Pgp substrate status,MDCK-MDR1 cells; as indicated by the efflux ratio,not Pgp substrates
same,doses significantly different from vehicle (Bonferroni post hoc),[1],significant differences at 10 and 32 mg/kg
